ChEMBL document CHEMBL1137001, “Synthesis and evaluation of 9-O-substituted berberine derivatives containing aza-aromatic terminal group as highly selective telomeric G-quadruplex stabilizing ligands” (Bioorg Med Chem Lett, 2009)
Calls of active or inactive are those of the source. The calls are words filed in the database; no cut-off is given here.

Columns and labels:
Nucleic Acid [1] = assay: Binding affinity to human telomeric G-quadruplex F21T DNA assessed as change in melting temperature at 2.0 uM by FRET assay; type: nucleic-acid assay
Nucleic Acid [2] = assay: Inhibition of G-quadruplex HTG21 oligomer hybridization by PCR stop assay; type: nucleic-acid assay
Summary of the method: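 HTG21 was amplified by PCR in the presence of compound, and products were separated on gel. IC50 is the concentration that inhibits amplification by 50%.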

[3] = Inhibition of telomerase from human MCF7 cellular extract by cell free TRAP assay
Summary of the method: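 TRAP assay. Compounds at various concentrations were added to a telomerase reaction mixture containing extract from cracked MCF-7 breast carcinoma cells, and IC50 values were derived.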

Nucleic Acid [4] = assay: Binding affinity to hairpin duplex F10T DNA assessed as change in melting temperature at 2.0 uM by FRET assay
Nucleic Acid [5] = assay: Induction of G-quadruplex structure formation in HTG21 oligomer assessed as formation of antiparallel quadruplex structure by CD spectroscopy; type: nucleic-acid assay

| Compound | ΔTm (Nucleic Acid [1]) | IC50 (Nucleic Acid [2]) | IC50 [3] | ΔTm (Nucleic Acid [4]) | Activity (Nucleic Acid [5]) |
| --- | --- | --- | --- | --- | --- |
| COc1ccc2cc3[n+](cc2c1OCCCn1ccc(N)nc1=O)CCc1cc2c(cc1-3)OCO2 | 13 °C | 14 µM | 22 µM | 0 °C |  |
| COc1ccc2cc3[n+](cc2c1OCCCCC[n+]1ccccc1)CCc1cc2c(cc1-3)OCO2 | 21 °C | 7 µM | 15 µM | 0.5 °C |  |
| COc1ccc2cc3[n+](cc2c1OCCCOc1ccncc1)CCc1cc2c(cc1-3)OCO2 | 10 °C | 12 µM | 28 µM | 0 °C |  |
| COc1ccc2cc3[n+](cc2c1OCCCN1CCCCC1)CCc1cc2c(cc1-3)OCO2 |  | 7 µM | 16 µM |  |  |
| COc1ccc2cc3[n+](cc2c1OCCC[n+]1ccccc1)CCc1cc2c(cc1-3)OCO2 | 18 °C | 8 µM | 17 µM | 0.5 °C |  |
| COc1ccc2cc3[n+](cc2c1OCCC[n+]1ccc(N(C)C)cc1)CCc1cc2c(cc1-3)OCO2 | 25 °C | 4 µM | 14 µM | 0 °C | Active |
| COc1ccc2cc3[n+](cc2c1OC)CCc1cc2c(cc1-3)OCO2 | 4 °C |  |  | 1 °C |  |
| COc1ccc2cc3[n+](cc2c1OCCC[n+]1cccc(C)c1)CCc1cc2c(cc1-3)OCO2 | 21 °C | 6 µM | 14 µM | 0.5 °C |  |
| COc1ccc2cc3[n+](cc2c1OCCC[n+]1cccc(F)c1)CCc1cc2c(cc1-3)OCO2 | 20 °C | 6 µM | 16 µM | 0 °C |  |
| COc1ccc2cc3[n+](cc2c1OCCCn1cc[n+](C)c1)CCc1cc2c(cc1-3)OCO2 | 17 °C | 8 µM | 16 µM | 0 °C |  |
| COc1ccc2cc3[n+](cc2c1OCCCCCC[n+]1ccccc1)CCc1cc2c(cc1-3)OCO2 | 20 °C | 4 µM | 15 µM | 0 °C |  |
| COc1ccc2cc3[n+](cc2c1OCCC[n+]1cccc2ccccc21)CCc1cc2c(cc1-3)OCO2 | 20 °C | 8 µM | 15 µM | 0 °C |  |
